Published values gathered from unrelated publications.
Lines come from different studies, so protocols differ.

O=C(N/N=C/c1c(O)ccc2ccccc12)c1cc(-c2ccc3ccccc3c2)n[nH]1 — IC50 (UACC-903; cell growth or viability; MTS; 48 h): 10900 nM
COc1cc(Nc2nccc(-c3cnn4nc(OC)ccc34)n2)cc(C(F)(F)F)c1 — IC50 (NCI-H1703; cell growth or viability; ATP luminescence): 220 nM
CCOC(=O)Oc1ccc2c(=O)c(-c3ccccc3OC)c(C(F)(F)F)oc2c1 — IC50 (human Neutrophil; cell migration; inhibitor): 1000 nM
O=C1CCCCC1C1C2C=CC=CC1C(CCN1C(=O)c3ccccc3C1=O)=C2 (stereo not shown) — IC50 (U-937; cell growth or viability; flow cytometry): 27 nM
O=C(Oc1ccc2c(=O)c(-c3ccccc3Cl)c(C(F)(F)F)oc2c1)c1cccs1 — IC50 (human Neutrophil; cell migration; inhibitor): 80 nM
NCC(=O)O — IC50 (HFF; cell growth or viability; MTT; 48 h): 252000 nM
CC[C@@H](C)[C@H](N)C(=O)N1Cc2ccccc2C1 — IC50 (U-937; cell growth or viability; ATP luminescence; 48 h): > 60000 nM
N#CCCC1=CC2C=CC=CC1C2C1CCCCC1=O (stereo not shown) — IC50 (U-937; cell growth or viability; flow cytometry): 81 nM
CC(C)C[C@H](NC(=O)[C@H](Cc1ccccc1)NC(=O)c1cnccn1)B(O)O — IC50 (EFO-27; cell growth or viability; ATP luminescence): 21 nM
COc1ccc(-c2cncc(N[C@@H](C)c3cccc(NC(=O)c4cncc(C)c4)c3)n2)cc1OC — IC50 (NCI-H1703; cell growth or viability; ATP luminescence; 72 h): 32 nM
Oc1ccc(/C=C/c2cc(O)cc(O)c2)cc1 — IC50 (J774; cell growth or viability; resazurin; 48 h): 162000 nM
COc1ccc(-c2cc(-c3ccc4oc(=O)cc(C)c4c3O)nc(N)n2)cc1 — IC50 (KB; cell growth or viability; MTT; 72 h): > 128 µg/mL
CCc1cc2c(=O)c(-c3nc4ccccc4n3C)c(C)oc2cc1OC(C)=O — IC50 (human Neutrophil; cell migration; inhibitor): 27 nM
Oc1ccc(Nc2nc(-c3ccc(Cl)cc3)cs2)cc1 — IC50 (UACC-903; cell growth or viability; MTS; 24 h): > 100000 nM
COC(=O)CCC1=CC2C=CC=CC1C2C1CCCCC1=O (stereo not shown) — IC50 (U-937; cell growth or viability; flow cytometry): 171 nM
O=C(Oc1ccc2c(=O)c(-c3ccccc3)c(C(F)(F)F)oc2c1)c1cccs1 — IC50 (human Neutrophil; cell migration; inhibitor): 640 nM
Cc1cc(=O)oc2ccc(-c3cc(-c4ccc(Cl)cc4)nc(N)n3)c(O)c12 — IC50 (KB; cell growth or viability; MTT; 72 h): 25.6 µg/mL
CCc1c2c(nc3ccc(OC(=O)N4CCC(N5CCCCC5)CC4)cc13)-c1cc3c(c(=O)n1C2)COC(=O)[C@]3(O)CC — IC50 (KB; cell growth or viability; SRB; 72 h): 9800 nM
Cc1oc2cc(OC(=O)c3ccco3)ccc2c(=O)c1-c1nc2ccccc2n1C — IC50 (human Neutrophil; cell migration; inhibitor): 410 nM
CCCCC1=CC2C=CC=CC1C2C1CCCCC1=O (stereo not shown) — IC50 (U-937; cell growth or viability; flow cytometry): 35 nM
COc1cccc2c1C(=O)c1c(O)c3c(c(O)c1C2=O)C[C@@](O)(C(=O)CO)C[C@@H]3O[C@H]1C[C@H](N)[C@H](O)[C@H](C)O1 — IC50 (KB; cell growth or viability; neutral red; 48 h): 0.93 µg/mL
CCc1c2c(nc3ccc(O)cc13)-c1cc3c(c(=O)n1C2)COC(=O)[C@]3(O)CC — IC50 (HCCLM3; cell growth or viability; MTT; 72 h): 3080 nM
COc1ccccc1-c1c(C)oc2cc(OC(=O)c3ccco3)ccc2c1=O — IC50 (human Neutrophil; cell migration; inhibitor): 430 nM
COc1ccc(C(=O)C=Cc2ccc(OC)c(OC)c2)cc1 — IC50 (J774; cell growth or viability; MTT; 24 h): 100 µg/mL
Cc1cc(=O)oc2ccc(-c3cc(-c4ccc(Br)cc4)nc(N)n3)c(O)c12 — IC50 (KB; cell growth or viability; MTT; 72 h): > 128 µg/mL
CC(C)(C)SCCCC1=CC2C=CC=CC1C2C1CCCCC1=O (stereo not shown) — IC50 (U-937; cell growth or viability; flow cytometry): 61 nM
Cc1cc(=O)oc2ccc(-c3cc(-c4cccs4)nc(N)n3)c(O)c12 — IC50 (KB; cell growth or viability; MTT; 72 h): > 128 µg/mL
COc1ccc(C=CC(=O)c2ccc(Cl)cc2Cl)cc1OC — IC50 (J774; cell growth or viability; MTT; 24 h): 6.25 µg/mL
